# Measurements published in ChEMBL document CHEMBL5058577, “EUbOPEN Chemogenomics Library 2 (Multiplex)” (2022).
# System: U2OS
# Experiment: Multiplex assay against U2OS
# Assay type: toxicity, cell-based
# Conditions: human
# Outline: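 Values for tubulin, mitochondrial-mass and membrane-permeability phenotypes are per cents of cells with healthy nuclei. These cells were identified by CellPathfinder machine-learning gating of live cells that had been stained at seeding with Hoechst33342, BioTracker Green Microtubule Cytoskeleton Dye, MitoTracker Red and Annexin V Alexa Fluor 680 and imaged on a CQ1 microscope at 37°C and 5% CO2 after compound addition. The gating first set Hoechst high-intensity objects apart from normal cells, then split normal cells into healthy, pyknosed or fragmented nuclei, and pyknosed cells into mitotic or apoptotic.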
# [1] = 12 h, 1 µM, compound concentration 1 uM, replicate 1
# [2] = 12 h, 1 µM, compound concentration 1 uM, replicate 2
# [3] = 12 h, 10 µM, compound concentration 10 uM, replicate 1
# [4] = 12 h, 10 µM, compound concentration 10 uM, replicate 2
# [5] = 24 h, 1 µM, compound concentration 1 uM, replicate 1
# [6] = 24 h, 1 µM, compound concentration 1 uM, replicate 2
# [7] = 24 h, 10 µM, compound concentration 10 uM, replicate 1
# [8] = 24 h, 10 µM, compound concentration 10 uM, replicate 2
# [9] = 48 h, 1 µM, compound concentration 1 uM, replicate 1
# [10] = 48 h, 1 µM, compound concentration 1 uM, replicate 2
# [11] = 48 h, 10 µM, compound concentration 10 uM, replicate 1
# [12] = 48 h, 10 µM, compound concentration 10 uM, replicate 2
smiles,measurement,setting,value
COc1cc(OC2CCN(C(C)=O)CC2)ccc1C(=O)N1CCC(N2C(=O)OCc3ccccc32)CC1,Population Apoptotic (%),[1],50%
same,Population Fragmented Nuclei (%),[1],22%
same,Population Healthy Nuclei (%),[1],67%
same,Population Hoechst High Intensity Objects (%),[1],0%
same,Population Membrane Permeable-Phenotype (%),[1],5%
same,Population Mitochondria Different-Phenotype (%),[1],3%
same,Population Mitotic Cells (%),[1],50%
same,Population Normal (%),[1],99%
same,Population Pyknosed Nuclei (%),[1],9%
same,Population Tubulin-Different-Phenotype (%),[1],3%
same,Total Cell Count,[1],233
same,Population Apoptotic (%),[2],66%
same,Population Fragmented Nuclei (%),[2],20%
same,Population Healthy Nuclei (%),[2],69%
same,Population Membrane Permeable-Phenotype (%),[2],11%
same,Population Mitochondria Different-Phenotype (%),[2],7%
same,Population Mitotic Cells (%),[2],33%
same,Population Tubulin-Different-Phenotype (%),[2],8%
same,Total Cell Count,[2],130
same,Population Apoptotic (%),[3],72%
same,Population Fragmented Nuclei (%),[3],23%
same,Population Healthy Nuclei (%),[3],62%
same,Population Hoechst High Intensity Objects (%),[3],6%
same,Population Membrane Permeable-Phenotype (%),[3],18%
same,Population Mitochondria Different-Phenotype (%),[3],6%
same,Population Mitotic Cells (%),[3],27%
same,Population Normal (%),[3],93%
same,Population Pyknosed Nuclei (%),[3],13%
same,Population Tubulin-Different-Phenotype (%),[3],12%
same,Total Cell Count,[3],228
same,Population Apoptotic (%),[4],87%
same,Population Fragmented Nuclei (%),[4],13%
same,Population Healthy Nuclei (%),[4],77%
same,Population Hoechst High Intensity Objects (%),[4],1%
same,Population Membrane Permeable-Phenotype (%),[4],21%
same,Population Mitochondria Different-Phenotype (%),[4],10%
same,Population Mitotic Cells (%),[4],12%
same,Population Normal (%),[4],98%
same,Population Pyknosed Nuclei (%),[4],9%
same,Population Tubulin-Different-Phenotype (%),[4],13%
same,Total Cell Count,[4],85
same,Population Apoptotic (%),[5],82%
same,Population Fragmented Nuclei (%),[5],20%
same,Population Healthy Nuclei (%),[5],71%
same,Population Hoechst High Intensity Objects (%),[5],1%
same,Population Membrane Permeable-Phenotype (%),[5],3%
same,Population Mitochondria Different-Phenotype (%),[5],2%
same,Population Mitotic Cells (%),[5],17%
same,Population Normal (%),[5],98%
same,Population Pyknosed Nuclei (%),[5],8%
same,Population Tubulin-Different-Phenotype (%),[5],2%
same,Total Cell Count,[5],288
same,Population Apoptotic (%),[6],76%
same,Population Fragmented Nuclei (%),[6],22%
same,Population Healthy Nuclei (%),[6],68%
same,Population Membrane Permeable-Phenotype (%),[6],7%
same,Population Mitochondria Different-Phenotype (%),[6],5%
same,Population Mitotic Cells (%),[6],23%
same,Population Tubulin-Different-Phenotype (%),[6],3%
same,Total Cell Count,[6],163
same,Population Apoptotic (%),[7],81%
same,Population Fragmented Nuclei (%),[7],21%
same,Population Healthy Nuclei (%),[7],60%
same,Population Hoechst High Intensity Objects (%),[7],5%
same,Population Membrane Permeable-Phenotype (%),[7],9%
same,Population Mitochondria Different-Phenotype (%),[7],9%
same,Population Mitotic Cells (%),[7],18%
same,Population Normal (%),[7],94%
same,Population Pyknosed Nuclei (%),[7],18%
same,Population Tubulin-Different-Phenotype (%),[7],4%
same,Total Cell Count,[7],250
same,Population Apoptotic (%),[8],71%
same,Population Fragmented Nuclei (%),[8],12%
same,Population Healthy Nuclei (%),[8],80%
same,Population Hoechst High Intensity Objects (%),[8],2%
same,Population Membrane Permeable-Phenotype (%),[8],10%
same,Population Mitochondria Different-Phenotype (%),[8],3%
same,Population Mitotic Cells (%),[8],28%
same,Population Normal (%),[8],97%
same,Population Pyknosed Nuclei (%),[8],7%
same,Population Tubulin-Different-Phenotype (%),[8],6%
same,Total Cell Count,[8],99
same,Population Apoptotic (%),[9],80%
same,Population Fragmented Nuclei (%),[9],17%
same,Population Healthy Nuclei (%),[9],77%
same,Population Hoechst High Intensity Objects (%),[9],3%
same,Population Membrane Permeable-Phenotype (%),[9],3%
same,Population Mitochondria Different-Phenotype (%),[9],1%
same,Population Mitotic Cells (%),[9],19%
same,Population Normal (%),[9],96%
same,Population Pyknosed Nuclei (%),[9],5%
same,Population Tubulin-Different-Phenotype (%),[9],2%
same,Total Cell Count,[9],388
same,Population Apoptotic (%),[10],65%
same,Population Fragmented Nuclei (%),[10],23%
same,Population Healthy Nuclei (%),[10],66%
same,Population Membrane Permeable-Phenotype (%),[10],10%
same,Population Mitochondria Different-Phenotype (%),[10],5%
same,Population Mitotic Cells (%),[10],35%
same,Population Pyknosed Nuclei (%),[10],9%
same,Population Tubulin-Different-Phenotype (%),[10],4%
same,Total Cell Count,[10],213
same,Population Apoptotic (%),[11],81%
same,Population Fragmented Nuclei (%),[11],19%
same,Population Healthy Nuclei (%),[11],66%
same,Population Hoechst High Intensity Objects (%),[11],5%
same,Population Membrane Permeable-Phenotype (%),[11],5%
same,Population Mitochondria Different-Phenotype (%),[11],4%
same,Population Mitotic Cells (%),[11],18%
same,Population Normal (%),[11],95%
same,Population Pyknosed Nuclei (%),[11],14%
same,Population Tubulin-Different-Phenotype (%),[11],3%
same,Total Cell Count,[11],320
same,Population Apoptotic (%),[12],100%
same,Population Fragmented Nuclei (%),[12],17%
same,Population Healthy Nuclei (%),[12],78%
same,Population Hoechst High Intensity Objects (%),[12],1%
same,Population Membrane Permeable-Phenotype (%),[12],14%
same,Population Mitochondria Different-Phenotype (%),[12],6%
same,Population Mitotic Cells (%),[12],0%
same,Population Normal (%),[12],98%
same,Population Pyknosed Nuclei (%),[12],3%
same,Population Tubulin-Different-Phenotype (%),[12],8%
same,Total Cell Count,[12],130
